This is an account of results in ChEMBL document CHEMBL1147479, “Synthesis and biological evaluation of benzimidazole-4,7-diones that inhibit vascular smooth muscle cell proliferation” (Bioorg Med Chem Lett, 2004).

Structures are written as SMILES. Some results are limits rather than exact numbers.

The species entered for the test is Rattus norvegicus. Put plainly: Inhibitory activity against the PDGF-induced proliferation of rat aortic smooth muscle cell (RAoSMC). The test is classed as functional, organism-based. The gist of the method:
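Smooth muscle cells isolated from rat thoracic aorta, kept in DMEM with 10% FBS. Seeded in triplicate at 1×10³ cells/well and grown 24 h, then starved in 0.2% FBS for 72 h. Treated for 48 h in DMEM with PDGF (5 ng/mL) and 5% FBS. Proliferation read by WST-1 uptake (colorimetric); IC50 derived by comparison with mycophenolic acid standard.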
For the compound `O=C1C(Br)=C(Nc2ccc(Cl)cc2)C(=O)c2[nH]cnc21`, the half-inhibitory concentration (IC50) turned out to be 4 µM.
In turn, `O=C1C(Br)=C(Nc2ccc(C(F)(F)F)cc2)C(=O)c2[nH]cnc21` registered a concentration for half-maximal inhibition (IC50) of 3.1 µM.
Under `O=C1C(Cl)=C(Nc2ccc(F)cc2)C(=O)c2[nH]cnc21` stands 1.2 µM.
For `Cc1nc2c([nH]1)C(=O)/C(=N/c1ccc(F)cc1F)C(Cl)=C2O` the value was 1.2 µM.
As to `Cc1ccc(NC2=C(Cl)C(=O)c3nc(C(F)(F)F)[nH]c3C2=O)cc1`, the concentration for half-maximal inhibition (IC50) turned out to be 40 µM.
As for `O=C1C(Cl)=C(Nc2ccc(F)cc2)C(=O)c2[nH]c(C(F)(F)F)nc21`, the IC50 was 12 µM.
With `Cc1ccc(NC2=C(Cl)C(=O)c3nc[nH]c3C2=O)cc1`, the IC50 came out at 1.4 µM.
`Cc1nc2c([nH]1)C(=O)/C(=N/c1ccc(Cl)cc1Cl)C(Cl)=C2O`: 0.8 µM corresponded to half-maximal inhibition (IC50).
For `Cc1nc2c([nH]1)C(=O)/C(=N/c1cccc(Br)c1)C(Cl)=C2O` the value was 1 µM; for `O=C1C(Cl)=C(Nc2ccc(F)c(F)c2)C(=O)c2[nH]cnc21`, 1.1 µM; for `O=C1C(Br)=C(Nc2cccc(I)c2)C(=O)c2[nH]cnc21`, 2.5 µM.
On to `O=C1C(Cl)=C(Nc2cccc(Br)c2)C(=O)c2[nH]cnc21`, for which the IC50 is 1.6 µM.
As to `O=C1C(Cl)=C(Nc2cccc(I)c2)C(=O)c2[nH]cnc21`, the IC50 worked out at 1.3 µM.
Under `Cc1nc2c([nH]1)C(=O)/C(=N/c1ccc(F)c(F)c1F)C(Cl)=C2O` stands 1.1 µM; under `Cc1nc2c([nH]1)C(=O)/C(=N/c1ccc(C(F)(F)F)cc1)C(Cl)=C2O`, 0.6 µM.
As to `O=C1C(Cl)=C(Nc2ccc(I)cc2)C(=O)c2[nH]cnc21`, the IC50 is 1.3 µM.
Under `COc1ccc(OC)c2[nH]c(C)nc12` stands above 100 µM; under `O=C1C(Br)=C(Nc2ccc(F)cc2)C(=O)c2[nH]cnc21`, 1 µM.
Compound `Cc1nc2c([nH]1)C(=O)/C(=N/c1ccc(F)cc1)C(Cl)=C2O` had an IC50 of 3 µM.
The compound `O=C1C(Cl)=C(Nc2ccc(C(F)(F)F)cc2)C(=O)c2[nH]c(C(F)(F)F)nc21` gave an IC50 of 20 µM.
`Cc1nc2c([nH]1)C(=O)/C(=N/c1cccc(Cl)c1)C(Cl)=C2O` yielded an IC50 of 0.9 µM.
Regarding `Cc1ccc(NC2=C(Br)C(=O)c3nc[nH]c3C2=O)cc1`, the 50% inhibitory concentration (IC50) was 1 µM.
`Cc1ccc(NC2=C(Cl)C(=O)c3nc(C)[nH]c3C2=O)cc1` showed an IC50 of 0.8 µM.
Turning to `Cc1nc2c([nH]1)C(=O)/C(=N/c1ccccc1)C(Cl)=C2O`, the concentration for half-maximal inhibition (IC50) is 0.8 µM.
`O=C1C(Cl)=C(Nc2ccc(Cl)cc2)C(=O)c2[nH]c(C(F)(F)F)nc21` displayed an IC50 of 15 µM.
As to `Cc1nc2c([nH]1)C(=O)/C(=N/c1cccc(Cl)c1Cl)C(Cl)=C2O`, half-maximal inhibition (IC50) required 0.6 µM.
Under `Cc1nc2c([nH]1)C(=O)/C(=N/c1ccc(I)cc1)C(Cl)=C2O` stands 1 µM; under `O=C1C(Br)=C(Nc2ccccc2)C(=O)c2[nH]cnc21`, 1.1 µM; under `O=C1C(Cl)=C(Nc2ccc(C(F)(F)F)cc2)C(=O)c2[nH]cnc21`, 2.5 µM.
For `O=C1C(Cl)=C(Nc2ccccc2)C(=O)c2[nH]cnc21`, the IC50 came to 5.5 µM.
`Cc1nc2c([nH]1)C(=O)/C(=N/c1ccc(Cl)cc1)C(Cl)=C2O` displayed an IC50 of 2.8 µM.
Regarding `O=C1C(Cl)=C(Nc2ccc(I)cc2)C(=O)c2[nH]c(C(F)(F)F)nc21`, the IC50 worked out at 25 µM.
In turn, `O=C1C(Cl)=C(Nc2ccccc2)C(=O)c2[nH]c(C(F)(F)F)nc21` registered an IC50 of 50 µM.
`O=C1C(Cl)=C(Nc2cccc(Cl)c2)C(=O)c2[nH]cnc21` showed a 50% inhibitory concentration (IC50) of 1.4 µM.
As for `COc1c(C)c2c(c(O)c1C/C=C(\C)CCC(=O)O)C(=O)OC2` [MYCOPHENOLIC ACID], half-maximal inhibition (IC50) required 1 µM.
As for `COc1ccc(OC)c2[nH]cnc12`, the IC50 was above 100 µM.
